For eight molecules, MIC results are on record in ChEMBL document CHEMBL1255365, “In vitro antifungal susceptibility and molecular characterization of clinical isolates of Fusarium verticillioides (F. moniliforme) and Fusarium thapsinum” (2008).

What all share (format): functional
The subject of assay [1] is Fusarium verticillioides. Nature of the assay: Antifungal activity against Fusarium moniliforme clade 1 by microdilution method. In a few lines:
(§1)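 Clinical isolates grown on potato dextrose agar for 7 days at 25°C. Susceptibility tested by modified NCCLS (2002) broth microdilution reference method for filamentous fungi. Final inoculum 4 × 10^3 to 5 × 10^4 conidia/ml. Final drug ranges: 64–0.12 μg/ml for fluconazole and flucytosine, 128–0.25 μg/ml for micafungin, 16–0.03 μg/ml for the other azoles, amphotericin B and terbinafine.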

Assay [2] deals with Fusarium verticillioides. Nature of the assay: Antifungal activity against Fusarium moniliforme clade 2 by microdilution method. Summed up: as §1
Assay [3] deals with Fusarium verticillioides. Nature of the assay: Antifungal activity against Fusarium moniliforme clade 3 by microdilution method. In a few lines:
as §1

Assay [4] is described as follows: Antifungal activity against Fusarium thapsinum by microdilution method. The conditions noted are these: Gibberella thapsina. Summed up:
as §1

Structures are written as SMILES. ≈ marks a conversion by molar mass, not a printed value.

As to `CN(C/C=C/C#CC(C)(C)C)Cc1cccc2ccccc12` [TERBINAFINE], the minimal inhibitory concentration (MIC) came out at 0.21 µg/mL (≈ 0.721 µM) in assay [1], 0.31 µg/mL (≈ 1.06 µM) in assay [2], 0.25 µg/mL (≈ 0.858 µM) in assay [3] and 0.44 µg/mL (≈ 1.51 µM) in assay [4].

Regarding `C[C@@H](n1cnc2cc(Cl)ccc2c1=O)[C@](O)(Cn1cncn1)c1ccc(F)cc1F` [ALBACONAZOLE], the minimal inhibitory concentration (MIC) in assay [1] was determined as 3.03 µg/mL (≈ 7.02 µM); in assay [2], 3.56 µg/mL (≈ 8.24 µM); in assay [3], 5.66 µg/mL (≈ 13.1 µM); in assay [4], 18.4 µg/mL (≈ 42.6 µM).

For the molecule `CC[C@@H]([C@H](C)O)n1ncn(-c2ccc(N3CCN(c4ccc(OC[C@@H]5CO[C@@](Cn6cncn6)(c6ccc(F)cc6F)C5)cc4)CC3)cc2)c1=O` [POSACONAZOLE], the MIC in assay [1] is 0.79 µg/mL (≈ 1.13 µM); in assay [2] it was 0.89 µg/mL (≈ 1.27 µM); in assay [3] it was 1 µg/mL (≈ 1.43 µM); in assay [4], > 16 µg/mL.

As to `CCC(C)n1ncn(-c2ccc(N3CCN(c4ccc(OCC5COC(Cn6cncn6)(c6ccc(Cl)cc6Cl)O5)cc4)CC3)cc2)c1=O` (configuration not stated) [ITRACONAZOLE], the MIC in assay [1] was 12.7 µg/mL (≈ 18 µM); in assay [2] it was > 16 µg/mL; in assay [3] it was > 16 µg/mL; in assay [4] it was > 16 µg/mL.

Take `C[C@@H]1[C@H](O)[C@@H](C)/C=C/C=C/C=C/C=C/C=C/C=C/C=C/[C@H](O[C@@H]2O[C@H](C)[C@@H](O)[C@H](N)[C@@H]2O)C[C@@H]2O[C@](O)(C[C@@H](O)C[C@@H](O)[C@H](O)CC[C@@H](O)C[C@@H](O)CC(=O)O[C@H]1C)C[C@H](O)[C@H]2C(=O)O` [AMPHOTERICIN B]: the minimum inhibitory concentration (MIC) in assay [1] is 2.41 µg/mL (≈ 2.61 µM); in assay [2], 2.24 µg/mL (≈ 2.42 µM); in assay [3], 2 µg/mL (≈ 2.16 µM); in assay [4], 2.64 µg/mL (≈ 2.86 µM).

On to `CC(=O)N1CCN(c2ccc(OCC3COC(Cn4ccnc4)(c4ccc(Cl)cc4Cl)O3)cc2)CC1` (configuration not stated) [KETOCONAZOLE], for which the minimal inhibitory concentration (MIC) in assay [1] was 2 µg/mL (≈ 3.76 µM); in assay [2], 8 µg/mL (≈ 15.1 µM); in assay [3], 8 µg/mL (≈ 15.1 µM); in assay [4], > 16 µg/mL.

For `C[C@@H](c1nc(-c2ccc(C#N)cc2)cs1)[C@](O)(Cn1cncn1)c1ccc(F)cc1F` [RAVUCONAZOLE], the MIC in assay [1] is 1.45 µg/mL (≈ 3.31 µM); in assay [2], 2.24 µg/mL (≈ 5.12 µM); in assay [3], 4 µg/mL (≈ 9.14 µM); in assay [4] it was 18.4 µg/mL (≈ 42 µM).

In the case of `C[C@@H](c1ncncc1F)[C@](O)(Cn1cncn1)c1ccc(F)cc1F` [VORICONAZOLE], the minimal inhibitory concentration (MIC) is 2 µg/mL (≈ 5.73 µM) in assay [1], 2.83 µg/mL (≈ 8.1 µM) in assay [2], 2 µg/mL (≈ 5.73 µM) in assay [3] and 2.64 µg/mL (≈ 7.56 µM) in assay [4].
